Measured values reported in ChEMBL document CHEMBL1157363, “Inhibition of isolated Mycobacterium tuberculosis fatty acid synthase I by pyrazinamide analogs” (Antimicrob Agents Chemother, 2007).
pIC50, pKi: −log10 of the molar value. Activity calls are given as the source filed them. The calls are words filed in the database; no cut-off is given here.

Assays:
[1] = test system: Mycobacterium tuberculosis; assay: Inhibition of Mycobacterium tuberculosis fatty acid synthase 1 expressed in Mycobacterium smegmatis mc2 2700 assessed as [2-14C]]malonyl-CoA incorporation into fatty acid at 3000 uM
[2] = test system: Mycobacterium tuberculosis; assay: Inhibition of Mycobacterium tuberculosis fatty acid synthase 1 expressed in Mycobacterium smegmatis mc2 2700 assessed as [2-14C]]malonyl-CoA incorporation into fatty acid at 6000 uM
[3] = Inhibition of Mycobacterium tuberculosis fatty acid synthase 1 expressed in Mycobacterium smegmatis mc2 2700 assessed as NADPH oxidation at 100 uM of NADPH by spectrophotometry
Summary of the method: (§1)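 Purified Mtb FASI (from M. smegmatis Δfas1 attB::Mtb fas1, ammonium sulfate, DE52, gel filtration), 1–3 μg in 1 ml: 50 μM acetyl-CoA, 40 μM malonyl-CoA, 100 μM NADPH, 5 mM DTT, 400 mM potassium phosphate pH 7.4; inhibitor in DMSO (≤0.05 ml/ml). Linear A340 decrease over 10 min at 37°C; IC50 from Dixon plot x-intercept at 100 μM NADPH.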

[4] = test system: Mycobacterium tuberculosis; assay: Inhibition of Mycobacterium tuberculosis fatty acid synthase 1 expressed in Mycobacterium smegmatis mc2 2700 assessed as NADPH oxidation by spectrophotometry; summary of the method: as §1
[5] = Inhibition of Mycobacterium tuberculosis fatty acid synthase 1 expressed in Mycobacterium smegmatis mc2 2700 assessed as NADPH oxidation using variable concentration of NADPH by spectrophotometry
[6] = test system: Mycobacterium tuberculosis; assay: Inhibition of Mycobacterium tuberculosis fatty acid synthase 1 expressed in Mycobacterium smegmatis mc2 2700 assessed as NADPH oxidation upto 100 mM by spectrophotometry
Summary of the method: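 NADPH oxidation by purified Mtb FASI (1–3 μg/ml), 50 μM acetyl-CoA, 40 μM malonyl-CoA, 100 μM NADPH, 5 mM DTT, 400 mM potassium phosphate pH 7.4, 37°C, A340 decrease over 10 min; inhibitor added from DMSO at up to 100 mM, percent inhibition read.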

## C/C=C/C/C=C/CCC(=O)[C@H]1O[C@H]1C(N)=O
[1]
  Activity: inactive
[2]
  inhibition: 62%

## CC(C)(C)OC(=O)c1cnc(F)cn1
[3]
  pIC50: 5.37

## CCCOC(=O)c1cnc(Cl)cn1
[3]
  pIC50: 5.23
[2]
  inhibition: 66%

## CC(C)(C)OC(=O)c1cnc(Cl)cn1
[3]
  pIC50: 4.82

## CCCOC(=O)c1cnccn1
[3]
  pIC50: 2.76
[1]
  inhibition: 6%
[2]
  inhibition: 37%

## NC(=O)c1cnc(Cl)cn1
[4]
  Activity: Dose-dependent effect
[3]
  pIC50: 4.82
[5]
  pIC50: 3.82
  pKi: 4.26
[1]
  inhibition: 39%

## CCCNC(=O)c1cnc(Cl)cn1
[3]
  pIC50: 5.09
[1]
  inhibition: 6%
[2]
  inhibition: 37%

## O=C(O)c1cnccn1
[4]
  Activity: Dose-dependent effect
[1]
  inhibition: 6%
[2]
  inhibition: 37%

## NC(=O)c1cnccn1 [PYRAZINAMIDE]
[4]
  Activity: Dose-dependent effect
[3]
  pIC50: 2.05
[5]
  pIC50: 2.05
  pKi: 2.59
[1]
  inhibition: 6%
[2]
  inhibition: 37%

## CC(C)(C)NC(=O)c1cnc(Cl)cn1
[3]
  pIC50: 5.06

## CCCOC(=O)c1cnc(F)cn1
[3]
  pIC50: 5.82
[2]
  inhibition: 66%

## CC(C)(C)OC(=O)c1cnccn1
[3]
  pIC50: 2.87

## CC[C@@H](CO)NCCN[C@@H](CC)CO
[2]
  Activity: inactive

## NC(=O)c1ccccc1
[6]
  inhibition: 15%
